This passage reports Activity, IC50 and inhibition results from ChEMBL document CHEMBL5705907 (BMC Rheumatol, 2018).

Structures are written as SMILES. Calls of active or inactive are those of the source. The rule behind the calls is not given here.

Assay [1] concerns Rattus norvegicus. The experiment in a line: Antiarthritic activity in adjuvant-induced arthritis Lewis rat model at 3 to 10 mg/kg, po administered for 10 days and measured on day 17 by microCT-scanning analysis. The note with it: dose 3-10 mg/kg, time 17.0 day. In kind it is functional, organism-based. The method in brief: (§1)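 Lewis rats with adjuvant-induced arthritis were given vehicle or drug by oral gavage twice daily for 10 days (Day 7–Day 17 post immunization). On Day 17 they were exsanguinated by cardiac puncture under isoflurane. Left rear paws were μCT-scanned, and bone volume and density were determined in a 360 μm vertical section through the tarsal region. Groups were compared with vehicle by Dunnett's test.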

For assay [2], the system named is Rattus norvegicus. The experiment in a line: Antiarthritic activity in adjuvant-induced arthritis Lewis rat model assessed as reduction in paw swelling at 5 to 10 mg/kg, po administered for 10 days and measured on day 17. In kind it is functional. On the set-up: scale not given: the % may be the effect or the level left. To be noted: dose 5-10 mg/kg, time 17 day. The method in brief:
(§2)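 In rats with adjuvant-induced arthritis, vehicle or drug was given by oral gavage BID for 10 days (Day 7–Day 17 after immunization). Paw swelling was measured by water-displacement plethysmography every other day up to Day 17. Treatment groups were compared with vehicle by Dunnett's multiple comparison test.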

Assay [3] is described as follows: Inhibition of ABL (unknown origin) by TR-FRET assay. On the set-up: species or system Homo sapiens. For orientation: In TR-FRET formats the signal depends on donor and acceptor labels being close together.
The target in assay [4] is AMP-activated protein kinase, AMPK. Put plainly: Inhibition of AMPK (unknown origin) by TR-FRET assay. The format is protein-complex assay, Homo sapiens.
Assay [5] concerns the target Cyclin-dependent kinase 11B (Homo sapiens, UniProt P21127). The experiment in a line: Inhibition of CDK11 (unknown origin) by TR-FRET assay.
Assay [6] relates to Rattus norvegicus. The experiment in a line: Antiarthritic activity in adjuvant-induced arthritis Lewis rat model assessed as reduction in paw swelling administered for 10 days and measured on day 17. In kind it is functional, organism-based. To be noted: time 17.0 day. The method in brief:
as §2

Assay [7] deals with Rattus norvegicus. Put plainly: Antiarthritic activity in adjuvant-induced arthritis po dosed Lewis rat model assessed as bone destruction by measuring reduction in bone volume administered for 10 days and measured on day 17 by microCT-scanning analysis. In kind it is functional, organism-based. To be noted: dose 0.1-10 mg/kg, time 17.0 day. The method in brief:
as §1

Assay [8] concerns Rattus norvegicus. Put plainly: Antiarthritic activity in adjuvant-induced arthritis Lewis rat model assessed as bone destruction by measuring reduction in bone volume at 10 mg/kg, po administered for 10 days and measured on day 17 by microCT-scanning analysis. In kind it is functional. On the set-up: scale not given: the % may be the effect or the level left. To be noted: time 17 day. The method in brief:
(§3)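 Rats dosed by oral gavage twice daily (BID) with vehicle or drug for 10 days (Day 7–Day 17 post immunization). On Day 17, rats exsanguinated by cardiac puncture under isoflurane; left rear paw scanned by μCT. Bone volume and density determined in a 360 μm vertical section encompassing the tarsal region. Each group compared with vehicle by Dunnett's multiple comparison test.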

For assay [9], the system named is Rattus norvegicus. The experiment in a line: Antiarthritic activity in adjuvant-induced arthritis Lewis rat model assessed as bone destruction by measuring reduction in bone volume at 3 mg/kg, po administered for 10 days and measured on day 17 by microCT-scanning analysis. The format is functional. On the set-up: scale not given: the % may be the effect or the level left. The note with it: time 17 day. The method in brief:
as §1

Assay [10] deals with Rattus norvegicus. The experiment in a line: Antiarthritic activity in adjuvant-induced arthritis Lewis rat model assessed as bone destruction by measuring reduction in bone volume at 1 mg/kg, po administered for 10 days and measured on day 17 by microCT-scanning analysis. In kind it is functional. On the set-up: scale not given: the % may be the effect or the level left. The note with it: time 17 day. In a few lines:
as §3

In assay [11] the test system is Rattus norvegicus. Put plainly: Antiarthritic activity in adjuvant-induced arthritis Lewis rat model assessed as bone destruction by measuring reduction in bone volume at 0.3 mg/kg, po administered for 10 days and measured on day 17 by microCT-scanning analysis. On the set-up: scale not given: the % may be the effect or the level left. In kind it is functional. The note with it: time 17 day. The method in brief:
as §3

Assay [12] deals with Rattus norvegicus. Put plainly: Antiarthritic activity in adjuvant-induced arthritis Lewis rat model assessed as bone destruction by measuring reduction in bone volume at 0.1 mg/kg, po administered for 10 days and measured on day 17 by microCT-scanning analysis. In kind it is functional. On the set-up: scale not given: the % may be the effect or the level left. To be noted: time 17 day. The method in brief: as §1

The subject of assay [13] is Rattus norvegicus. Put plainly: Antiarthritic activity in adjuvant-induced arthritis Lewis rat model assessed as improvement in synovial hypertrophy at 3 to 10 mg/kg, po administered for 10 days and measured on day 17 by microCT-scanning analysis. The format is functional, organism-based. The note with it: dose 3-10 mg/kg, time 17.0 day.
Assay [14] has as its system Rattus norvegicus. Put plainly: Antiarthritic activity in adjuvant-induced arthritis Lewis rat model assessed as improvement in cartilage damage at 3 to 10 mg/kg, po administered for 10 days and measured on day 17 by microCT-scanning analysis. The note with it: dose 3-10 mg/kg, time 17.0 day. In kind it is functional, organism-based.
Assay [15] deals with Rattus norvegicus. The experiment in a line: Antiarthritic activity in adjuvant-induced arthritis Lewis rat model assessed as improvement in bone erosion at 3 to 10 mg/kg, po administered for 10 days and measured on day 17 by microCT-scanning analysis. The format is functional, organism-based. The note with it: dose 3-10 mg/kg, time 17.0 day.
The test system of assay [16] is Blood. Put plainly: Ex-vivo inhibition of JAK1 in human blood assessed as reduction in IL-6-induced STAT3 phosphorylation at 36 mg/kg, po measured after 12 hrs. In kind it is functional, organism-based. The method in brief: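 Blood was drawn into sodium heparin tubes at 0, 1, 6 and 12 h after an oral dose. It was stimulated with recombinant human IL-6 (400 ng/ml) for 10 min at 37°C and surface-stained for CD14/CD3 on ice. Samples were lysed/fixed, frozen at −70°C, permeabilized, and stained for pSTAT3 for flow cytometry. Percent inhibition used geometric means of induced minus baseline pSTAT relative to pre-dose.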

Assay [17] has as its system Rattus norvegicus. Put plainly: Antiarthritic activity in adjuvant-induced arthritis Lewis rat model assessed as improvement in bone erosion at 3 to 10 mg/kg, po administered for 10 days and measured on day 17 by microCT-scanning analysis. The note with it: dose 3-10 mg/kg, time 17.0 day.
Assay [18] deals with Rattus norvegicus. The experiment in a line: Antiarthritic activity in adjuvant-induced arthritis Lewis rat model assessed as improvement in cartilage damage at 3 to 10 mg/kg, po administered for 10 days and measured on day 17 by microCT-scanning analysis. The note with it: dose 3-10 mg/kg, time 17.0 day.
In assay [19] the test system is Rattus norvegicus. Put plainly: Antiarthritic activity in adjuvant-induced arthritis Lewis rat model assessed as improvement in synovial hypertrophy at 3 to 10 mg/kg, po administered for 10 days and measured on day 17 by microCT-scanning analysis. The note with it: dose 3-10 mg/kg, time 17.0 day.

Sequence of Cyclin-dependent kinase 11B (P21127 whole entry): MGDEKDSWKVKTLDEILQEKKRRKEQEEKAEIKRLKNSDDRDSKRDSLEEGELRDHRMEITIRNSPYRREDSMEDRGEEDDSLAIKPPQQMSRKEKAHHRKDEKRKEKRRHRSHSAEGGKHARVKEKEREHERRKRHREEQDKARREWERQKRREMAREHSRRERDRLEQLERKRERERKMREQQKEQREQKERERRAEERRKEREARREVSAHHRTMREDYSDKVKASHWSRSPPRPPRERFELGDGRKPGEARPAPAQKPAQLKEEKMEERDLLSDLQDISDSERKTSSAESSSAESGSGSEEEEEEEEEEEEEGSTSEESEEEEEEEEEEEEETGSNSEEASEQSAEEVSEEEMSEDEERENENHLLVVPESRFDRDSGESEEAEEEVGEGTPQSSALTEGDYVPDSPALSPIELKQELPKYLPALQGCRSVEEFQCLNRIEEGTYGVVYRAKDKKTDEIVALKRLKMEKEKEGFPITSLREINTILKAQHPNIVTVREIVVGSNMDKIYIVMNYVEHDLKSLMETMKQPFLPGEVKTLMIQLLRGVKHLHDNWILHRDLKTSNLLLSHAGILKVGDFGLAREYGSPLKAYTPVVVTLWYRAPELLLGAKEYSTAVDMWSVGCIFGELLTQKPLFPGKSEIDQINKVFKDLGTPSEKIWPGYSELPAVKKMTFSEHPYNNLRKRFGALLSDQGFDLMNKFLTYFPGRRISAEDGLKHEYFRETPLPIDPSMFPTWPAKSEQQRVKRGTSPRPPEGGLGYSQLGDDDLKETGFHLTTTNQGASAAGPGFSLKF

Regarding `C[C@@H]1CCN(C(=O)CC#N)C[C@@H]1N(C)c1ncnc2[nH]ccc12` [TOFACITINIB], the result in [1] was Active. Also, in [2], the Activity is recorded as above 60%.

One may read the IC50 as the midpoint of a concentration-inhibition curve. As to `CC[C@@H]1CN(C(=O)NCC(F)(F)F)C[C@@H]1c1cnc2cnc3[nH]ccc3n12` [UPADACITINIB], the values for the IC50 in assay [3], in assay [4] and in [5] were above 10 µM, above 4.5 µM and above 10 µM, respectively. Also, the outcome in assay [6], in assay [13], in assay [14], in assay [15], in [17] and in assay [18] was Active. Further, the result in assay [19] was Active. Further, the Activity entry is “Dose-Dependent Effect” in assay [7]; 89% in assay [8]; 96% in assay [9]; 63% in assay [10]; 16% in [11]; 26% in assay [12]. In assay [2], the Activity was above 60%. The inhibition entry in assay [16] is “Active”.
